Laboratory results from ChEMBL document CHEMBL2176925, “Novel ¹⁸F-labeled benzoxazole derivatives as potential positron emission tomography probes for imaging of cerebral β-amyloid plaques in Alzheimer's disease” (J Med Chem, 2012).

Columns and labels:
[1] = tested on: Lung; assay: Drug uptake in ddY mouse lung at 370 kBq/100 ul, iv at 30 mins by gamma-counting analysis; format: ADME, organism-based; details: in vivo, 0.5 h
In short: (§1)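 Normal male ddY mice (5 weeks, 20−22 g, n = 5) received 370 kBq of tracer in 100 μL saline with 5% EtOH via tail vein. Mice were sacrificed at set times after injection, and organs were excised, weighed and γ-counted against diluted injectate aliquots. Values are %ID per gram, except stomach and intestine as %ID per organ, given as mean ± SD of 5 mice.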

[2] = tested on: Lung; assay: Drug uptake in ddY mouse lung at 370 kBq/100 ul, iv at 10 mins by gamma-counting analysis; format: ADME, organism-based; details: in vivo; in short: as §1
[3] = tested on: Spleen; assay: Drug uptake in ddY mouse spleen at 370 kBq/100 ul, iv at 60 mins by gamma-counting analysis; format: ADME, organism-based; details: in vivo, 1 h; in short: as §1
[4] = tested on: Spleen; assay: Drug uptake in ddY mouse spleen at 370 kBq/100 ul, iv at 30 mins by gamma-counting analysis; format: ADME, organism-based; details: in vivo, 0.5 h; in short: as §1
[5] = tested on: Spleen; assay: Drug uptake in ddY mouse spleen at 370 kBq/100 ul, iv at 10 mins by gamma-counting analysis; format: ADME, organism-based; details: in vivo; in short: as §1
[6] = tested on: Spleen; assay: Drug uptake in ddY mouse spleen at 370 kBq/100 ul, iv at 2 mins by gamma-counting analysis; format: ADME, organism-based; details: in vivo; in short: as §1
[7] = tested on: Liver; assay: Drug uptake in ddY mouse liver at 370 kBq/100 ul, iv at 30 mins by gamma-counting analysis; format: ADME, organism-based; details: in vivo, 0.5 h; in short: as §1
[8] = tested on: Liver; assay: Drug uptake in ddY mouse liver at 370 kBq/100 ul, iv at 60 mins by gamma-counting analysis; format: ADME, organism-based; details: in vivo, 1 h; in short: as §1
[9] = tested on: Brain; assay: Drug uptake in wild type C57BL6 mouse brain at 370 kBq/100 ul after 1 hr by autoradiographic analysis; format: ADME, tissue-based; details: in vitro
In short: (§2)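 Paraffin sections of brain were used: C57BL6 mice (wild-type, 12 months), human AD (person) and normal human. Sections were deparaffinized through xylene and graded ethanol, then equilibrated 30 min in PBS (0.2 M, pH 7.4). Incubated 1 h at room temperature with tracer, 370 kBq/100 μL, washed 1 min in 50% ethanol and rinsed with water. Imaging plate exposed overnight. Plaques confirmed by thioflavin-S or anti-Aβ1-42 monoclonal immunostaining.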

[10] = Displacement of [125I]IMPY from amyloid beta (1 to 42) fibrils after 2 hrs by gamma-counting analysis
In short: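 Competition binding with aggregated Aβ1-42 fibrils (60 nM final) and [125I]IMPY. Inhibitors were tested at 10⁻⁵–10⁻¹⁰ M (in ethanol) in 0.2 M PBS, pH 7.4, 1 mL, for 2 h at 37 °C with shaking. Nonspecific binding was defined with 1 μM IMPY. Bound ligand was collected by GF/B filtration and γ-counted. Ki was derived from IC50 via Cheng–Prusoff.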

[11] = tested on: Lung; assay: Drug uptake in ddY mouse lung at 370 kBq/100 ul, iv at 2 mins by gamma-counting analysis; format: ADME, organism-based; details: in vivo; in short: as §1
[12] = tested on: Liver; assay: Drug uptake in ddY mouse liver at 370 kBq/100 ul, iv at 2 mins by gamma-counting analysis; format: ADME, organism-based; details: in vivo; in short: as §1
[13] = tested on: Heart; assay: Drug uptake in ddY mouse heart at 370 kBq/100 ul, iv at 30 mins by gamma-counting analysis; format: ADME, organism-based; details: in vivo, 0.5 h; in short: as §1
[14] = tested on: Heart; assay: Drug uptake in ddY mouse heart at 370 kBq/100 ul, iv at 10 mins by gamma-counting analysis; format: ADME, organism-based; details: in vivo; in short: as §1
[15] = tested on: Heart; assay: Drug uptake in ddY mouse heart at 370 kBq/100 ul, iv at 2 mins by gamma-counting analysis; format: ADME, organism-based; details: in vivo; in short: as §1
[16] = tested on: Bone; assay: Drug uptake in ddY mouse bone at 370 kBq/100 ul, iv at 60 mins by gamma-counting analysis; format: ADME, organism-based, Bone element; details: in vivo, 1 h; in short: as §1
[17] = tested on: Bone; assay: Drug uptake in ddY mouse bone at 370 kBq/100 ul, iv at 2 mins by gamma-counting analysis; format: ADME, organism-based, Bone element; details: in vivo; in short: as §1
[18] = tested on: Bone; assay: Drug uptake in ddY mouse bone at 370 kBq/100 ul, iv at 30 mins by gamma-counting analysis; format: ADME, organism-based, Bone element; details: in vivo, 0.5 h; in short: as §1
[19] = tested on: Brain; assay: Drug uptake in ddY mouse brain at 370 kBq/100 ul, iv at 30 mins by gamma-counting analysis; format: ADME, organism-based; details: in vivo, 0.5 h; in short: as §1
[20] = tested on: Brain; assay: Drug uptake in ddY mouse brain at 370 kBq/100 ul, iv at 2 mins by gamma-counting analysis; format: ADME, organism-based; details: in vivo; in short: as §1
[21] = tested on: Blood; assay: Drug uptake in ddY mouse blood at 370 kBq/100 ul, iv at 30 mins by gamma-counting analysis; format: ADME, organism-based; details: in vivo, 0.5 h; in short: as §1
[22] = tested on: Brain; assay: Drug uptake in healthy human brain at 370 kBq/100 ul after 1 hr by immunohistochemical staining method; format: ADME, tissue-based; in short: as §2
[23] = tested on: Brain; assay: Drug uptake in healthy human brain at 370 kBq/100 ul after 1 hr by autoradiographic analysis; format: ADME, tissue-based; in short: as §2
[24] = tested on: Brain; assay: Drug uptake in wild type C57BL6 mouse brain at 370 kBq/100 ul after 1 hr by thioflavinS-staining method; format: ADME, tissue-based; in short: as §2
[25] = tested on: Brain; assay: Drug uptake in wild type C57BL6 mouse brain at 40.7 MBq, iv after 30 mins by autoradiographic analysis; format: ADME, organism-based; details: in vivo, 0.5 h
In short: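 Wild-type C57BL6 mice (18 months) received 40.7 MBq tracer iv via the femoral vein in 100 μL saline with 5% EtOH. Decapitated at 30 min, and brains frozen in powdered dry ice. 20 μm sections exposed to an imaging plate for 8 h, then the same sections stained with thioflavin-S.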

[26] = n-Octanol-PBS buffer partition coefficient, log D of the compound at 370 kBq after 3 mins at pH 7.4; format: physicochemical
In short: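 For log D, tubes containing n-octanol and PBS were vortexed 3 min at room temperature and centrifuged 5 min at 3000 rpm. Weighed samples of the octanol (100 μL) and buffer (500 μL) layers were counted. Log D is the log of the ratio of counts per gram, octanol to PBS.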

[27] = tested on: Brain; assay: Ratio of drug uptake in brain at 2 mins to drug uptake in brain at 60 mins in ddY mouse at 370 kBq/100 ul, iv; format: ADME, organism-based; details: in vivo
In short: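 Tail-vein injection of 370 kBq/100 μL (saline, 5% EtOH) into male ddY mice (5 weeks, 20−22 g, n = 5). Brain excised at 2 and 60 min, weighed and γ-counted against diluted injectate. Uptake is %ID/g, and the ratio is brain at 2 min divided by brain at 60 min.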

[28] = tested on: Intestine; assay: Drug uptake in ddY mouse intestine at 370 kBq/100 ul, iv at 60 mins by gamma-counting analysis; format: ADME, organism-based; details: in vivo, 1 h; in short: as §1
[29] = tested on: Intestine; assay: Drug uptake in ddY mouse intestine at 370 kBq/100 ul, iv at 10 mins by gamma-counting analysis; format: ADME, organism-based; details: in vivo; in short: as §1
[30] = tested on: Intestine; assay: Drug uptake in ddY mouse intestine at 370 kBq/100 ul, iv at 30 mins by gamma-counting analysis; format: ADME, organism-based; details: in vivo, 0.5 h; in short: as §1
[31] = tested on: Intestine; assay: Drug uptake in ddY mouse intestine at 370 kBq/100 ul, iv at 2 mins by gamma-counting analysis; format: ADME, organism-based; details: in vivo; in short: as §1
[32] = tested on: Stomach; assay: Drug uptake in ddY mouse stomach assessed per organ at 370 kBq/100 ul, iv at 2 mins by gamma-counting analysis; format: ADME, organism-based; details: in vivo; in short: as §1
[33] = tested on: Kidney; assay: Drug uptake in ddY mouse kidney at 370 kBq/100 ul, iv at 60 mins by gamma-counting analysis; format: ADME, organism-based; details: in vivo, 1 h; in short: as §1
[34] = tested on: Kidney; assay: Drug uptake in ddY mouse kidney at 370 kBq/100 ul, iv at 30 mins by gamma-counting analysis; format: ADME, organism-based; details: in vivo, 0.5 h; in short: as §1

| SMILES | Drug uptake [1] [% ID/g] | Drug uptake [2] [% ID/g] | Drug uptake [3] [% ID/g] | Drug uptake [4] [% ID/g] | Drug uptake [5] [% ID/g] | Drug uptake [6] [% ID/g] | Drug uptake [7] [% ID/g] | Drug uptake [8] [% ID/g] | Drug uptake [9] | Ki [10] [nM] | Drug uptake [11] [% ID/g] | Drug uptake [12] [% ID/g] | Drug uptake [13] [% ID/g] | Drug uptake [14] [% ID/g] | Drug uptake [15] [% ID/g] | Drug uptake [16] [% ID/g] | Drug uptake [17] [% ID/g] | Drug uptake [18] [% ID/g] | Drug uptake [19] [% ID/g] | Drug uptake [20] [% ID/g] | other results |
| --- | --- | --- | --- | --- | --- | --- | --- | --- | --- | --- | --- | --- | --- | --- | --- | --- | --- | --- | --- | --- | --- |
| CNc1ccc(-c2nc3cc(OCCOCCOCC[18F])ccc3o2)cc1 | 5.3 | 5.64 | 3.42 | 3.92 | 4.22 | 3.9 | 19.31 | 13.06 | Not Active | 9.3 | 8.18 | 20.28 | 4.84 | 4.78 | 8.57 | 5.78 | 3.17 | 3.74 | 4.07 | 8.12 | Drug uptake [21]: 4.67 % ID/g; Drug uptake [22]: Not Active; Drug uptake [23]: Not Active; Drug uptake [24]: Not Active; Drug uptake [25]: Not Active; logD at 0.05 h [26]: 3.09; Ratio [27]: 2.67; Drug uptake [28]: 23.91 % ID/g; Drug uptake [29]: 25 % ID/g; Drug uptake [30]: 23.92 % ID/g; Drug uptake [31]: 11.33 % ID/g; Drug uptake [32]: 1.59 %ID; Drug uptake [33]: 5.4 % ID/g; Drug uptake [34]: 6.84 % ID/g |
| CN(C)c1ccc(-c2nc3cc(OCCOCCOCC[18F])ccc3o2)cc1 | 3.28 | 3.64 | 2.25 | 2.53 | 2.88 | 3.6 | 9.2 | 6.92 | Not Active | 3.9 | 5.18 | 13.04 | 3.14 | 3.52 | 5.55 | 3.45 | 1.18 | 1.96 | 2.5 | 5.29 | Drug uptake [21]: 2.84 % ID/g; Drug uptake [22]: Not Active; Drug uptake [23]: Not Active; Drug uptake [24]: Not Active; Drug uptake [25]: Not Active; logD at 0.05 h [26]: 3.45; Ratio [27]: 2.5; Drug uptake [28]: 15.82 % ID/g; Drug uptake [29]: 15.7 % ID/g; Drug uptake [30]: 22.59 % ID/g; Drug uptake [31]: 4.8 % ID/g; Drug uptake [32]: 1.1 %ID; Drug uptake [33]: 3.68 % ID/g; Drug uptake [34]: 4.08 % ID/g |
